KCNK3 inh: human KCNK3 channel inhibition, primary screen; AID 602410; hit rate 0.84% among 340,000; CHO-KCNK3 thallium flux, FluxOR fluorescence; hits give low values; O14649; B-score at 10 µM;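 active = B-score under library mean minus 4 SD, starting fluorescence ratio at most library mean plus 5 SD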;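 note: more negative B-score means stronger inhibition of thallium flux through KCNK3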
hERG protect: compounds protecting human hERG from proarrhythmic drug block; Q12809; CHO-hERG, FluxOR thallium flux, dofetilide IC70 present; activation (rescue from dofetilide block), less the hit threshold, % at 10 µM; hit rate 0.51% among 310,000; AID 1511;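 active = activation above the mean of controls blocked by dofetilide plus 5 SD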;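 note: thallium influx through hERG after potassium depolarization seen as dye fluorescence rise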
Cl transport mod: KCC2 (human) Cl- transport modulation | Q9H2X9 | KCC2 cells, thallium flux FluoZin-2 fluorescence | B-score of Tl+ flux slope (higher = more flux/activation; lower = inhibition) at 10 µM | hit rate 2.2% among 190,000 | AID 1456;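 active = thallium flux slope and its plate-corrected score both differing from the plate sample mean at a set confidence after two filtering rounds, in either direction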;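 note: slope of fluorescence scaled to starting intensity during 10 to 20 s after thallium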
Target sequence (Q9H2X9 whole entry, looked up): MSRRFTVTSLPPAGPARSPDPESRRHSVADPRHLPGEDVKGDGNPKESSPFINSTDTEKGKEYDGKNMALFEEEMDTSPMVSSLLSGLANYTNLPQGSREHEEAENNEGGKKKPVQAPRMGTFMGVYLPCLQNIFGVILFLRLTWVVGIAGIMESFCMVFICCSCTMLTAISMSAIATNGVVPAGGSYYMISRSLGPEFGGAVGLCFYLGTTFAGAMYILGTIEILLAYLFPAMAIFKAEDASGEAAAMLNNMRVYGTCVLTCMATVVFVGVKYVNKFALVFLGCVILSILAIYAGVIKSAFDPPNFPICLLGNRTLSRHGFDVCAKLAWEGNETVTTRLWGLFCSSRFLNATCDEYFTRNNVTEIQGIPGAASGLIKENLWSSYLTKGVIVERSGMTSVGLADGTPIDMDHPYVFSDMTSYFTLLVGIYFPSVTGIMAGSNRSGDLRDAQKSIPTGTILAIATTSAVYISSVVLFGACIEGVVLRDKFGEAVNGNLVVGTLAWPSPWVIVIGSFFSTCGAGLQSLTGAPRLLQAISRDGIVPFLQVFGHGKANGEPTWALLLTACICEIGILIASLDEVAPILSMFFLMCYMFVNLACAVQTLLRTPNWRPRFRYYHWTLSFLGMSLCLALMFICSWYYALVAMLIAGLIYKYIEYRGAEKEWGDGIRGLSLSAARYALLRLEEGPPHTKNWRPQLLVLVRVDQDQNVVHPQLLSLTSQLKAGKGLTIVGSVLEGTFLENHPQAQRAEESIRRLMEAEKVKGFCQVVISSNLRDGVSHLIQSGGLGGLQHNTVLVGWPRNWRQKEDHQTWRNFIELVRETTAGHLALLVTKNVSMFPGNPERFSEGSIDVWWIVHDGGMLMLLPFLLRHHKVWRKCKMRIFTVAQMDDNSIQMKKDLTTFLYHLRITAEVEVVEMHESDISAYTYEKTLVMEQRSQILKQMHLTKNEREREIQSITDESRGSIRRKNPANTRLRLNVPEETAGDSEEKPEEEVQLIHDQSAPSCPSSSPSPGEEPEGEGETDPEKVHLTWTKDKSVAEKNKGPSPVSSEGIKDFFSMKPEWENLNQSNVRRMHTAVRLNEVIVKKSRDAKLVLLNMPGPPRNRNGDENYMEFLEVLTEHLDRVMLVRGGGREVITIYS
KCNK9 block: blocks the human KCNK9 two-pore domain potassium channel. HEK293 KCNK9, FluxOR thallium flux fluorescence; hits give low values. B-score at 10 µM. hit rate 1.2% among 310,000;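 active = ratio B-score over 3 SD below the library mean, with starting fluorescence within 5 SD of its mean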;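 note: negative B-score means less thallium flux so channel inhibition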
KCNQ1 inh: blocks the human KCNQ1 potassium channel. P51787. hit rate 1.3% among 310,000. CHO-K1 KCNQ1, FluxOR thallium flux fluorescence; hits give high values. B-score at 10 µM;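 active = compounds whose thallium flux B-score, printed positive for inhibition, exceeds three library SD while starting fluorescence stays within three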;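 note: channel opened by potassium depolarization with thallium stimulus after 20 min compound exposure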
KCNQ1 act: potentiators or activators of human KCNQ1 potassium channel; CHO-K1 KCNQ1, thallium flux FluxOR fluorescence; hits give high values; B-score at 10 µM; hit rate 0.35% among 310,000;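 active = fluorescence ratio B-score, a plate-corrected score, at least three library SD, with initial intensity B-score within 5 SD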
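Test system: CHO-K1 cells stably expressing KCNQ1 / Medium: assay buffer / Also added: depolarizing K+/Tl+ stimulus, K2SO4 and Tl2SO4 each 12.5 mM in 5x stock / Incubation: 90 min dye loading and 20 min compound exposure, both at room temperature / Signal: thallium influx via FluxOR fluorescence, kinetic imaging / Evaluation: B score of baseline-normalized fluorescence ratio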
KCC2 secondary: confirmation of human KCC2 transport modulators | shares compounds with Cl transport mod | HEK293-KCC2, thallium flux, FluoZin2 fluorescence; hits give high values | normalised thallium flux (F/F0 slope) at 10 µM | hit rate 15% among 3,700;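 active = thallium flux slope above the same plate's solvent-only control mean plus 3 SD; inconclusive = the two replicate wells disagree; inactive = no significant difference from solvent-only control wells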
KCC2 bumet counter: thallium flux persisting under bumetanide in KCC2 cells, counter-screen secondary assay. hit rate 49% among 3,700. normalized thallium flux at 10 µM. shares compounds with Cl transport mod. AID 1714. HEK293-KCC2 + bumetanide/ouabain, thallium flux FluoZin2; hits give high values;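 active = thallium entry rate above the same plate's blocked-transporter control wells by more than 3 SD; inconclusive = the two repeat wells disagree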;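 note: raw slope of fluorescence over initial fluorescence between 10 and 20 s after thallium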
KCC2 secondary2: KCC2 (human) modulation, second secondary assay | shares compounds with Cl transport mod | HEK293-KCC2, thallium flux FluoZin2 fluorescence; actives lie on both sides; F/F0 rise rate, 10–20 s post-thallium | normalized thallium flux at 10 µM | hit rate 23% among 3,700 | AID 1715;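 active = thallium flux slope more than 3 SD above or below the plate's solvent-only control mean, mostly below; inconclusive = the two repeat wells disagreed; inactive = no significant shift from solvent-only controls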
HEK counter1: parental HEK flux effect, counter-screen; hit rate 46% among 3,700; shares compounds with Cl transport mod; thallium flux rate (normalised fluorescence) at 10 µM; HEK293 parental cells, thallium flux FluoZin2, ouabain; baseline-ratio fluorescence slope, 10–20 s after thallium;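 active = thallium flux rate significantly above the same plate's solvent-only control wells, beyond their mean plus 3 SD; inconclusive = the two replicate wells gave conflicting results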
KCC2 ouabain: confirmation of human KCC2 modulators with ouabain | AID 1717 | raw Tl+ flux slope (below DMSO = inhibition, above = activation) at 10 µM | hit rate 48% among 3,700 | HEK293-KCC2, thallium flux FluoZin2 fluorescence; bidirectional: low = inhibitor, high = activator | shares compounds with Cl transport mod;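 active = thallium flux slope beyond 3 SD from same-plate DMSO control mean in most replicates, usually higher, sometimes lower; inconclusive = repeat tests gave conflicting results; inactive = no significant difference from controls in most replicates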;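 note: slope of initial-normalized fluorescence between seconds 10 and 20 after thallium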
HEK293 Tl flux2: parental HEK flux effect, counter-screen 2; shares compounds with Cl transport mod; HEK293 parental, thallium flux FluoZin-2 fluorescence slope; thallium flux slope at 10 µM; hit rate 33% among 3,700; AID 1718;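 active = thallium flux slope above the same plate's solvent-control mean plus 3 SD in both duplicate wells; inconclusive = duplicate wells that disagreed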;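 note: run without ouabain in cells lacking the KCC2 cotransporter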
Hits are given with their value; i = inactive; ? = inconclusive; nt = no result shown. Sampled rows, rich in hits. Any-hit rate of the full collection: about 4.1%.

SMILES	KCNK3 inh	hERG protect	Cl transport mod	KCNK9 block	KCNQ1 inh	KCNQ1 act	KCC2 secondary	KCC2 bumet counter	KCC2 secondary2	HEK counter1	KCC2 ouabain	HEK293 Tl flux2
COc1ccc(CN(Cc2ccccn2)C(=O)CN2C(=O)COc3ccccc32)cc1	i	i	-2.77	i	i	i	i	i	0.0241	i	0.0167	i
Cc1ccc(C2CC(c3cccs3)=NN2C(=O)CCl)cc1 (configuration not stated)	i	i	nt	i	i	i	nt	nt	nt	nt	nt	nt
CCOC(=O)NC(=S)Nc1ccc(C(C)(C)C)cc1	i	i	139	i	i	i	0.026	0.085	i	0.065	0.067	0.02
Oc1cncc(Cc2ccccc2)c1	i	i	nt	i	i	i	nt	nt	nt	nt	nt	nt
C/C(=N\NC(=S)Nc1ccccc1)C1Cc2ccccc2C(=O)O1 (configuration not stated)	i	i	6.6	i	i	i	i	0.01	i	0.011	i	0.013
CC(C)CN1C=C2C(=O)C(C)(OC(=O)CCc3ccccc3)C(=O)C=C2C=C1c1ccc(C#N)cc1 (configuration not stated)	i	i	3.15	i	i	i	i	i	i	i	i	?
Cn1c(=S)[nH]c2c(c1=O)C(C)(C)Cc1ccccc1-2	i	i	83	i	i	i	0.066	0.12	0.084	0.096	0.094	0.091
COCC1CCN(C(=O)c2ccc3oc(Cc4ccc(Cl)cc4)nc3c2)C1 (configuration not stated)	i	i	nt	i	i	i	nt	nt	nt	nt	nt	nt
CC(C)CNC(=O)/C=C/C=C/CCCC/C=C/c1ccc2c(c1)OCO2	i	nt	nt	nt	nt	nt	nt	nt	nt	nt	nt	nt
COc1ccc(NC2=NC(=S)N(c3cccc(C)c3)C23CCCCC3)cc1	i	i	7.3	i	i	i	i	0.016	i	0.011	?	i
COCCN(CC(=O)Nc1cccc(C)c1C)C(=O)Cc1ccsc1	i	nt	nt	nt	nt	nt	nt	nt	nt	nt	nt	nt
CCCCCSc1nnc(-c2cc(Br)ccc2N)c(=O)[nH]1	i	i	nt	i	i	i	i	?	i	?	?	i
COc1ccc(-c2cc(C(=O)N3CCN(Cc4ccccc4)CC3)no2)cc1OC	i	i	-3.4	i	i	i	i	?	0.022	i	i	i
O=C1CCN(C(=O)CSc2ccc(Cl)cc2)N1	i	i	i	i	i	i	nt	nt	nt	nt	nt	nt
COc1ccc(-c2sc3ccccc3c2/C=C/c2ccncc2)cc1	i	nt	nt	nt	nt	nt	nt	nt	nt	nt	nt	nt
CCN1C(=O)/C(=C\c2ccc(-c3cccc(C(=O)OC)c3)o2)SC1=Nc1ccc(C(=O)O)cc1	nt	i	nt	i	i	i	nt	nt	nt	nt	nt	nt
O=C(/C=C/c1ccco1)NC(=S)Nc1ccccc1N1CCCC1	i	i	3.2	i	i	i	i	0.028	i	0.011	i	i
C=CCNC(=S)NC(=O)c1oc2ccccc2c1C	i	i	11	i	i	i	i	0.035	i	0.021	0.042	0.012
O=C(CN1C(=O)NC2(CCCC2)C1=O)OCCOc1cccc(Br)c1	i	i	nt	i	i	i	nt	nt	nt	nt	nt	nt
CCOC(=O)[C@H]1[C@H]2COc3ccccc3[C@@H]2N2C(=O)CN(CC3CCCO3)C(=O)[C@@]12C (some centres not stated)	i	nt	nt	nt	nt	nt	nt	nt	nt	nt	nt	nt
CC1CCCCC1NC(=O)CCCn1c(=S)[nH]c2ccccc2c1=O (configuration not stated)	i	i	i	i	i	i	nt	nt	nt	nt	nt	nt
O=C(NC(=S)Nc1ccccc1Cl)c1cncc(C#Cc2ccccc2)c1	i	i	12	i	i	i	i	0.015	i	0.011	i	?
S=C(NCC1CC1)N/N=C/c1ccccc1Cl	i	i	10	i	i	i	?	0.024	i	0.01	?	i
N#Cc1nc(-c2ccco2)oc1N1CCN(Cc2ccccc2)CC1	i	i	nt	i	i	i	i	i	0.026	i	0.0277	i
CC(=NNC(=O)c1ccncc1)c1ccc2ccccc2c1O	i	nt	nt	nt	nt	nt	nt	nt	nt	nt	nt	nt
SMILES	KCNK3 inh	hERG protect	Cl transport mod	KCNK9 block	KCNQ1 inh	KCNQ1 act	KCC2 secondary	KCC2 bumet counter	KCC2 secondary2	HEK counter1	KCC2 ouabain	HEK293 Tl flux2
COc1ccc(N(C(C)C(=O)N2CCC(Cc3ccccc3)CC2)S(C)(=O)=O)cc1 (configuration not stated)	i	i	-3.62	i	i	i	?	i	i	i	0.0152	i
CC(Sc1nc(N2CCOCC2)c2c(c1C#N)CC(C)(C)OC2)C(=O)O (configuration not stated)	i	i	nt	i	i	i	nt	nt	nt	nt	nt	nt
CCc1ccc2c(c1)C1(C(=O)N2)N2CCCC2C(C(=O)c2ccc3ccccc3c2)C12C(=O)Nc1ccccc12 (configuration not stated)	i	i	i	i	i	i	nt	nt	nt	nt	nt	nt
C[C@@H]1CN([C@@H](C)CO)C(=O)c2cccc(NC(=O)Nc3ccccc3)c2O[C@H]1CN(C)C(=O)Nc1cccc2ccccc12	i	nt	nt	nt	nt	nt	nt	nt	nt	nt	nt	nt
Cc1ccc(CN2CCC(Oc3cccc(C(=O)NCc4cccnc4)c3)CC2)o1	i	i	nt	i	i	i	nt	nt	nt	nt	nt	nt
CC(=O)c1sc(-c2ccc(F)cc2)cc1NS(=O)(=O)c1ccccc1	i	i	9	i	i	i	i	0.016	i	0.015	?	?
O=C(CN1C(=O)C2CCCCC2C1=O)Nc1nc(-c2ccccn2)cs1 (configuration not stated)	i	i	nt	i	i	i	i	0.00698	i	i	i	i
O=C1CC(N2CCN(S(=O)(=O)c3ccccc3F)CC2)C(=O)N1c1ccc(F)cc1F (configuration not stated)	i	nt	nt	nt	nt	nt	nt	nt	nt	nt	nt	nt
O=c1c2sc3ccccc3c2[nH]c(=S)n1CCN1CCOCC1	i	i	8.6	i	i	i	i	0.017	i	0.019	0.024	0.02
CC(C)Oc1ccc(CNC(=S)N/N=C/c2ccc([N+](=O)[O-])cc2)cc1	i	i	3.59	i	i	i	i	i	i	i	i	i
Cc1ccc(C=Nc2ccccc2C(N)=O)s1	i	i	i	i	i	i	nt	nt	nt	nt	nt	nt
CCc1ccc(NC(=O)c2c(Cl)nc(C)c(Cl)c2C)cc1	i	i	-4.2	i	i	i	i	i	0.025	?	0.016	i
COc1cccc(/C=c2\s/c(=C/C(=O)c3ccc(C)cc3)[nH]c2=O)c1OC	i	i	4.67	i	i	i	i	?	i	0.0113	0.0261	?
COc1ccc(Cl)cc1S(=O)(=O)N1CCN=C1C	i	i	nt	i	i	i	nt	nt	nt	nt	nt	nt

Source: PubChem BioAssay
